Source: article PMC12345971 (Computational and Structural Biotechnology Journal, 2025)
Where two headings read alike, the source gives them in different places.

Assays:
[1] = tested on: A549 lung carcinoma cell line; assay: Cytotoxic assay; type: cell-based, human
Method in brief: (§1)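 A549 (passage 20–26) and HuCCA-1 (passage 115–121) kept in Ham's F12 with 2 mM L-glutamine, 100 U/mL penicillin-streptomycin, 10 % FBS; MRC-5 fibroblasts (passage 19–23) in DMEM, 10 % FBS. Cells seeded at 5 × 10³ – 2 × 10⁴/well in RPMI-1640 + 10 % FBS, 24 h at 37C, 5 % CO₂. DMSO-dissolved test compound added as serial dilutions, 48 h. MTT, absorbance 550 nm; IC50 = 50 % growth inhibition.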

[2] = tested on: HepG2 hepatocellular carcinoma cell line; assay: Cytotoxic assay; type: cell-based, human
[3] = tested on: HuCCA-1 cholangiocarcinoma cancer cell line; assay: Cytotoxic assay; type: cell-based, human; details: IC50 for normal cell (MRC-5) / IC50 for cancer cell
Method in brief: as §1

[4] = Cytotoxicity against normal cell line; type: cell-based; details: human, MRC-5 normal fetal lung fibroblast cells
[5] = tested on: MOLT-3 lymphoblastic leukemia cell line; assay: Cytotoxic assay; type: cell-based, human; details: for IC50: Homo sapiens
Method in brief: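 MOLT-3 leukemia cells (passage 15–25) grown in RPMI-1640 with 2 mM L-glutamine, penicillin-streptomycin, sodium pyruvate, glucose, 10 % FBS. Seeding was at 5 × 10³ – 2 × 10⁴ cells/well, 24 h at 37C, 5 % CO₂. Serial dilutions of test compound in DMSO then given for 48 h. XTT read-out at 550 nm. Normal-cell comparator: MRC-5 in DMEM, MTT read-out. IC50 is the concentration for 50 % growth inhibition.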

[6] = tested on: 4 cancer cell lines (HepG2, HuCCA-1, A549, MOLT-3); assay: Cytotoxic assay, range over the four cancer cell lines; type: cell-based; details: Homo sapiens, read-out: IC50, range over the tested cancer cell lines
Method in brief: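 Human HepG2 (DMEM), HuCCA-1 and A549 (Ham's F12), and MOLT-3 (RPMI-1640) were all in 10 % FBS. MRC-5 normal fibroblasts were in DMEM. Seeding was at 5 × 10³ – 2 × 10⁴ cells/well for 24 h at 37C. Serial dilutions of test compound (DMSO solvent) were given for 48 h. Adherent lines were read by MTT and MOLT-3 by XTT, absorbance 550 nm. IC50 is the concentration for 50 % growth inhibition.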

[7] = IC50 for normal cell (MRC-5) / IC50 for cancer cell

In the case of `COc1cccc2c1C(=O)c1c(O)c3c(c(O)c1C2=O)C[C@@](O)(C(=O)CO)C[C@@H]3O[C@H]1C[C@H](N)[C@H](O)[C@H](C)O1` [Doxorubicin, doxorubicin], the IC50 ([1]; Homo sapiens, A549, 48 h, read-out: IC50 A549) is reported as 310 nM, the “Selectivity index (SI) A549” value [1, 7] is reported as 3.02 and the IC50 ([2]; Homo sapiens, HepG2, 48 h, read-out: IC50 HepG2, MTT, 48 h) is reported as 460 nM. The “Selectivity index (SI) HepG2” value [2, 7] was 2.02, the “Selectivity index (SI) HuCCA-1” value [3] was 1.08 and the IC50 at 48 h [4] was 930 nM.
With `COc1cc([C@@H]2c3cc4c(cc3[C@@H](O[C@@H]3O[C@@H]5CO[C@@H](C)O[C@H]5[C@H](O)[C@H]3O)[C@H]3COC(=O)[C@H]23)OCO4)cc(OC)c1O` [Etoposide, etoposide] the IC50 ([5]; MOLT-3, 48 h, read-out: IC50 MOLT-3) was 60 nM, the “Selectivity index (SI) MOLT-3” value [5, 7] was 218.85 and the IC50 at 48 h [4] was 13400 nM.
Work on `CC1=CC(=O)c2c(O)cccc2C1=O` [Compound 10, plumbagin] yielded an IC50 [6] of 1380 to 13600 nM and an IC50 ([5]; MOLT-3, read-out: Experimental pIC50 MOLT-3 (converted)) of 1380 nM.
